According to ChEMBL document CHEMBL1129059, “Antitumor properties of some 2-[(dimethylamino)methyl]phenylgold(III) complexes” (J Med Chem, 1996):

What was measured:
SW 1116 = test: Compound was tested for in vitro growth inhibition of primary panel tumor cell line SW1116; type: functional, cell-based, Homo sapiens
In short: (§1)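 Primary-panel lines kept in L15, RPMI 1640 plus pyruvate, or MEM, each with 10% FBS. Cells were seeded at 5×10^4–10^5 cells/mL, preincubated 24 h, then exposed 4 h to 0–200 μg/mL from a 2 mg/mL stock in 10% DMA/PBS. After washout and 72 h further growth, cells were read by SRB. IC50 was the concentration giving 50% survival versus untreated controls.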

SW-620 [1] = test: Compound was tested for in vitro growth inhibition of primary panel tumor cell line SW620; type: functional, cell-based, Homo sapiens; in short: as §1
HT-29 = test: Compound was tested for in vitro growth inhibition of primary panel tumor cell line HT-29/219; type: functional, cell-based, Homo sapiens; in short: as §1
SK-OV-3 [2] = test: Compound was tested for in vitro growth inhibition of primary panel tumor cell lines SK-OV-3; type: functional, cell-based, Homo sapiens; in short: as §1
A2780 [3] = test: Compound was tested for in vitro growth inhibition of Ovarian carcinoma cell line panel A2780-R; type: functional, cell-based, Homo sapiens
In short: (§2)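 Ovarian lines grown as monolayers in DMEM with 10% FBS, insulin, hydrocortisone and L-glutamine under 6% CO2. Cells were seeded at 3–5 × 10³/well and left to attach overnight. Compounds were freshly dissolved in DMA or water and applied for 96 h in quadruplicate wells. Growth was measured by SRB and reported as IC50.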

HX62 cell line = test: Compound was tested for in vitro growth inhibition of Ovarian carcinoma cell line panel HX62; type: functional, cell-based, Homo sapiens; in short: as §2
HT-1376 = test: Compound was tested for in vitro growth inhibition of primary panel tumor cell line HT1376; type: functional, cell-based, Homo sapiens; in short: as §1
[4] = Solubility at 25 degrees Celsius in 1-Octanol; type: physicochemical
In short: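 A sample was tumbled in 1-octanol at 25 °C for 24 h and filtered. An aliquot was evaporated and the residue taken up in dilute aqua regia. Gold content was determined as for the aqueous samples, with indium as internal standard.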

SK-OV-3 [5] = test: Compound was tested for in vitro growth inhibition of Ovarian carcinoma cell line panel SK-OV-3; type: functional, cell-based, Homo sapiens; in short: as §2
CH1 [6] = test: Compound was tested for in vitro growth inhibition of Ovarian carcinoma cell line panel CH1-R; type: functional, cell-based; in short: as §2
CH1 [7] = test: Compound was tested for in vitro growth inhibition of Ovarian carcinoma cell line panel CH1; type: functional, cell-based; in short: as §2
[8] = Solubility at 25 degrees Celsius in water; type: physicochemical; conditions: buffer
In short: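 5–10 mg sample was tumbled in 5.0 mL water at 25 °C for 24 h and filtered. The solution was diluted as needed and gold was quantified with 1 ppm indium as internal standard.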

A2780 [9] = test: Compound was tested for in vitro growth inhibition of Ovarian carcinoma cell line panel A2780; type: functional, cell-based, Homo sapiens; in short: as §2
ZR-75-1 [10] = test: Compound was tested for in vitro growth inhibition of primary panel tumor cell line ZR-75-1; type: functional, cell-based, Homo sapiens; in short: as §1
[11] = Range is evaluated. (Highest IC50/Lowest IC50); type: functional
[12] = Range is evaluated.; type: functional
SW-620 [13] = test: Compound was tested for in vitro growth inhibition of primary panel tumor cell lines SW620; type: functional, cell-based, Homo sapiens; in short: as §1
ZR-75-1 [14] = test: Compound was tested for in vitro growth inhibition of primary panel tumor cell linZR-75-1; type: functional, cell-based, Homo sapiens; in short: as §1
SK-OV-3 [15] = test: Compound was tested for in vitro growth inhibition of primary panel tumor cell line SK-OV-3; type: functional, cell-based, Homo sapiens; in short: as §1

Substance “Malonato[2-(dimethylamino)methyl]phenyl-C,N]gold-(III)” has an IC50 (SW 1116) of 80 µM, an IC50 (SW-620 [1]) of 67 µM and an IC50 (HT-29) of 36 µM. For the same substance, the IC50 (SK-OV-3 [2]) was 11 µM, the IC50 (A2780 [3]) was 16 µM and the IC50 (HX62 cell line) was 27 µM. The IC50 (HT-1376) was 11 µM, the Solubility [4] was 3.57 mM and the IC50 (SK-OV-3 [5]) was 30 µM. It also gave an IC50 (CH1 [6]) of 3.3 µM, an IC50 (CH1 [7]) of 2.7 µM and a Solubility [8] of 3.58 mM. For the same substance, the IC50 (A2780 [9]) was 2.7 µM and the IC50 (ZR-75-1 [10]) was 36 µM.

Substance “Oxalato[2-(dimethylamino)methyl]phenyl-C,N]gold-(III) Hemihydrate” has a Range [11] of 21.5 and a Range [12] of 11.4.

In the case of CISPLATIN, the IC50 (SW 1116) is reported as 163 µM, the IC50 (SW-620 [13]) is reported as 167 µM and the IC50 (ZR-75-1 [14]) is reported as 27 µM. The IC50 (HT-29) was 17 µM, the IC50 (A2780 [3]) was 10 µM and the IC50 (HX62 cell line) was 18 µM. The IC50 (HT-1376) was 23 µM, the IC50 (SK-OV-3 [5]) was 5.2 µM and the IC50 (CH1 [6]) was 0.56 µM. It also gave an IC50 (CH1 [7]) of 0.12 µM, an IC50 (A2780 [9]) of 1.2 µM and an IC50 (SK-OV-3 [15]) of 23 µM.
